Assay [1] concerns the target Opioid receptors; mu & delta (Rattus norvegicus) (UniProt P33533+P33535). The assay can be described thus: Receptor selectivity for the delta to mu opioid receptor. The assay is classed as protein assay. The essentials:
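δ/μ ratio of Ki values from rat brain P2 synaptosome competition binding ([3H]DPDPE for δ, [3H]DAGO for μ; 2 h, room temperature). Ki calculated by Cheng–Prusoff.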

Assay [2] has as its target Mu-type opioid receptor (Rattus norvegicus, UniProt P33535). The assay can be described thus: Binding affinity for Opioid receptor mu 1 using [3H]DAGO in rat brain P2 synaptosomal preparation. The assay is classed as tissue-based. The essentials:
(§1)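 Competition binding at equilibrium, 2 h at room temperature, on rat brain P2 synaptosomes. Nonspecific binding with 2 μM unlabeled peptide. GF/C filtration and scintillation counting. Duplicates, five to eight doses, 3–5 repeats. Ki by Cheng–Prusoff.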

In assay [3] the target is Delta-type opioid receptor (Rattus norvegicus, UniProt P33533). Nature of the assay: Binding affinity for Opioid receptor delta 1 using [3H]DPDPE in rat brain P2 synaptosomal preparation. The format is tissue-based. In a few lines:
as §1

Assay [4] has as its target T1, Delta-type opioid receptor (Mus musculus, UniProt P32300). The assay can be described thus: Opioid receptor delta 1 agonism in mouse vas deferens. The format is functional, tissue-based. The essentials: (§2)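 Isolated tissue bioassay: mouse vas deferens for δ, guinea pig ileum for μ. Field stimulation with bipolar rectangular pulses of supramaximal voltage. Inhibition of the electrically evoked twitch measured, and IC50 taken from concentration–response curves. [D-Ala2]deltorphin I (MVD) and dermorphin (GPI) were internal standards. Five to six separate assays.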

Assay [5] concerns the target Mu-type opioid receptor (Cavia porcellus, UniProt P97266). Nature of the assay: Opioid receptor mu 1 agonism in guinea pig ileum. The assay is classed as functional, tissue-based. In a few lines:
as §2

Assay [6] concerns the target T1, Delta-type opioid receptor. The assay can be described thus: Concentration required to double the agonist concentration to achieve the original response for Opioid receptor delta 1. The format is functional. The settings on record: read-out: pA2 (converted). The essentials:
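Antagonism reported as pA2, the negative log of the molar antagonist concentration that doubles the agonist concentration needed for the original response. Measured in the δ bioassay, the electrically stimulated mouse vas deferens twitch preparation. n = 5–6.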

Each structure is given as a SMILES string. Where only a bound is given, the exact number is not on record here.

Data on eleven compounds can be found in ChEMBL document CHEMBL1145848, “Unique high-affinity synthetic mu-opioid receptor agonists with central- and systemic-mediated analgesia” (J Med Chem, 2003).

Chain of Opioid receptors; mu & delta (Rattus norvegicus) (P33533 whole entry, looked up): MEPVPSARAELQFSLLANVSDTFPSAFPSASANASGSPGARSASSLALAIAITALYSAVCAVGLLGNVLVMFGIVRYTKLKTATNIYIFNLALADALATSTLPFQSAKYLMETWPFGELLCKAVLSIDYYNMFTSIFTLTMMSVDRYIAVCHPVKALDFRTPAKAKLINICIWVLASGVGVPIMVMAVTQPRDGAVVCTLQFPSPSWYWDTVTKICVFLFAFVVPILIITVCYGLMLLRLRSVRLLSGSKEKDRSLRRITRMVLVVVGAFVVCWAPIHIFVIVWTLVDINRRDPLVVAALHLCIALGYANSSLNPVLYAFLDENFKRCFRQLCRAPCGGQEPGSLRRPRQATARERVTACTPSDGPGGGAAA
Chain of Opioid receptors; mu & delta (Rattus norvegicus) (P33535 whole entry, looked up): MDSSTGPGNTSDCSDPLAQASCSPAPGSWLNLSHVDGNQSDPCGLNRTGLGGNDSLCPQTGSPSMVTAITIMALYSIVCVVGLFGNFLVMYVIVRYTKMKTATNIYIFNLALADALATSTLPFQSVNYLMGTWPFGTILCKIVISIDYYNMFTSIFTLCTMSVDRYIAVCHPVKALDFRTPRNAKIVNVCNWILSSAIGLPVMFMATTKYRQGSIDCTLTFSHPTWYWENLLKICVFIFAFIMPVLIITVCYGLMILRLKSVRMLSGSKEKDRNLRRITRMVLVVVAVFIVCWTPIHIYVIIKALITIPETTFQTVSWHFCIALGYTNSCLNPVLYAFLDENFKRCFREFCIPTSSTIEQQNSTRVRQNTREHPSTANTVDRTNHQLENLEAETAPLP
Chain of Delta-type opioid receptor (Rattus norvegicus, UniProt P33533) (P33533 whole entry): as the sequence (P33533 whole entry, looked up) above
Chain of Mu-type opioid receptor (Rattus norvegicus, UniProt P33535) (P33535 whole entry): as the sequence (P33535 whole entry, looked up) above
T1 sequence (P32300 whole entry): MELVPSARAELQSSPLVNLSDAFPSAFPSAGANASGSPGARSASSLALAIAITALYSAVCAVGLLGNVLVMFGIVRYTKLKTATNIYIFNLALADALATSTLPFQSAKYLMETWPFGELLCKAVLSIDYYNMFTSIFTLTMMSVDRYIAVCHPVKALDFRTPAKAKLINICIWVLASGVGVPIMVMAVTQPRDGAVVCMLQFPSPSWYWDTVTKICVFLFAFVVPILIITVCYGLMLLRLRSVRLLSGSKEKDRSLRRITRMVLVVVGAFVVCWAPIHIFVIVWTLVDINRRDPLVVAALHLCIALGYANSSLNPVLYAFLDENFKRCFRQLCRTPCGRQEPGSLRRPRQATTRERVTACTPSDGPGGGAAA
Chain of Mu-type opioid receptor (Cavia porcellus, UniProt P97266) (P97266 whole entry): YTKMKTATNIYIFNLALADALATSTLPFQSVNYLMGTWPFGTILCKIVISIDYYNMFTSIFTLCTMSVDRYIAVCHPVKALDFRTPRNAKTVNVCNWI

Consider `N[C@H](Cc1ccc(O)cc1)C(=O)NCCCCCCNC(=O)[C@@H](N)Cc1ccc(O)cc1`, for which the Ratio in assay [1] is 53. Moreover, the Ki on Mu-type opioid receptor [2] is 410 nM; in assay [3], 21900 nM.

`N[C@H](Cc1ccc(O)cc1)C(=O)NCCCCCCCCNC(=O)[C@@H](N)Cc1ccc(O)cc1`: the Ki at Mu-type opioid receptor [2] came out at 399 nM; in assay [3], 6150 nM.

Turning to `N[C@H](Cc1ccc(O)cc1)C(=O)NCCNC(=O)[C@@H](N)Cc1ccc(O)cc1`, in assay [1], the Ratio is 13. Moreover, the Ki on Mu-type opioid receptor [2] turned out to be 648 nM; in assay [3], 8290 nM.

In the case of `Cc1cc(O)cc(C)c1C[C@@H](N)C(=O)NCCCCCCCCNC(=O)[C@@H](N)Cc1c(C)cc(O)cc1C`, the values for the IC50 (in assay [4]; on Mu-type opioid receptor [5]) were > 10000 nM and 53.7 nM, respectively. In addition, the Ratio in assay [1] is 78. The Ki at Mu-type opioid receptor [2] was determined as 0.19 nM; in assay [3], 14.8 nM. For the same compound, the Kb in assay [6] is 398 nM.

Consider `Cc1cc(O)cc(C)c1C[C@H](N)C(=O)NCCCCNC(=O)[C@H](N)Cc1ccc(O)cc1`, for which the IC50 in assay [4] was > 10000 nM; against Mu-type opioid receptor [5], 255 nM. Besides, in assay [1], the Ratio stood at 349. For the same compound, the values for the Ki (at Mu-type opioid receptor [2]; in assay [3]) were 0.38 nM and 133 nM, respectively. Besides, in assay [6], the Kb was 5010 nM.

Take `Cc1cc(O)cc(C)c1C[C@@H](N)C(=O)NCCNC(=O)[C@@H](N)Cc1c(C)cc(O)cc1C`: the values for the IC50 (in assay [4]; against Mu-type opioid receptor [5]) were > 10000 nM and 2840 nM, respectively. For the same compound, the Ratio in assay [1] stood at 81. The Ki at Mu-type opioid receptor [2] came to 1.43 nM; in assay [3], 116 nM. Further, the Kb in assay [6] is 3160 nM.

On to `N[C@H](Cc1ccc(O)cc1)C(=O)NCCCCNC(=O)[C@@H](N)Cc1ccc(O)cc1`, for which the Ratio in assay [1] was found to be 21. The Ki at Mu-type opioid receptor [2] is 309 nM; in assay [3], 6500 nM.

Consider `Cc1cc(O)cc(C)c1C[C@@H](N)C(=O)NCCCCCCNC(=O)[C@@H](N)Cc1c(C)cc(O)cc1C`, for which the IC50 in assay [4] was > 10000 nM; against Mu-type opioid receptor [5], 3.08 nM. Moreover, the Ratio in assay [1] worked out at 870. For the same compound, the values for the Ki (on Mu-type opioid receptor [2]; in assay [3]) were 0.053 nM and 46.1 nM, respectively. The Kb in assay [6] was 794 nM.

Regarding `N[C@H](Cc1ccccc1)C(=O)NCCCCNC(=O)[C@@H](N)Cc1ccccc1`, the Ratio in assay [1] stood at 30. Further, the Ki on Mu-type opioid receptor [2] is 1530 nM; in assay [3] it was 46200 nM.

For `Cc1cc(O)cc(C)c1C[C@H](N)C(=O)NCCCCNC(=O)[C@H](N)Cc1ccccc1`, the IC50 in assay [4] is > 10000 nM; against Mu-type opioid receptor [5], 181 nM. Moreover, the Ratio in assay [1] came to 119. Also, the Ki is 0.52 nM at Mu-type opioid receptor [2] and 62 nM in assay [3]. Moreover, in assay [6], the Kb is 3160 nM.

On to `Cc1cc(O)cc(C)c1C[C@@H](N)C(=O)NCCCCNC(=O)[C@@H](N)Cc1c(C)cc(O)cc1C`, for which the values for the IC50 (in assay [4]; against Mu-type opioid receptor [5]) were > 10000 nM and 5.33 nM, respectively. Further, the Ratio in assay [1] is 1300. Besides, the Ki on Mu-type opioid receptor [2] turned out to be 0.041 nM; in assay [3], 53.4 nM. In addition, in assay [6], the Kb was 1580 nM.

By Ki is commonly meant a dissociation constant, usually derived from enzyme kinetics or from competition with a known ligand. A low value points to a stronger hold on the target. The IC50 is the point on the concentration scale where inhibition reaches its midpoint.
